Compound activity as filed in PubChem.
mIAP block – inhibitors of mouse IAP, primary screen, biochemical, luminescence, uHTS. inhibition, % at 10 µM. purified mouse IAP, CDP-Star luminescence, 30 min. intestinal alkaline phosphatase [Mus musculus]. AID 2806, 2010. 0.2% of 330,000 active;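 active = inhibition of at least 40% at 10 µM in the primary screen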;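 note: plate controls were DMSO with enzyme for no effect and no enzyme wells for full effect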
mIAP act – activators of mouse IAP, primary screen, biochemical, luminescence, uHTS. intestinal alkaline phosphatase [Mus musculus]. muIAP, CDP-Star luminescence, 30 min; hits give high values; 1 = vehicle-only enzyme signal, 0 = enzyme-free wells. activation factor at 10 µM. 0.24% of 330,000 active. AID 2805, 2010;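 active = activation factor of at least 2 at 20 µM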
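Assay system: mouse IAP enzyme; Reagent: CDP-Star chemiluminescent phosphatase substrate; Compound: DMSO-dissolved test compounds; Incubation: 30 min, room temperature; Technique: luminescence from enzymatic CDP-Star hydrolysis; Controls: DMSO-only wells and no-enzyme negative control.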
hIAP block – human IAP inhibitors, primary screen, biochemical, luminescence, uHTS; Intestinal-type alkaline phosphatase (Homo sapiens), P09923; purified IAP, CDP-Star luminescence, 30 min; inhibition, % at 10 µM; 0.12% of 330,000 active;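 active = inhibition reaching a set limit with compound at 10 µM in the primary screen, cut at about 35% in these data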;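 note: plate controls were DMSO wells with enzyme for no effect and no-enzyme buffer wells for full effect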
Target sequence (P09923 whole entry, looked up): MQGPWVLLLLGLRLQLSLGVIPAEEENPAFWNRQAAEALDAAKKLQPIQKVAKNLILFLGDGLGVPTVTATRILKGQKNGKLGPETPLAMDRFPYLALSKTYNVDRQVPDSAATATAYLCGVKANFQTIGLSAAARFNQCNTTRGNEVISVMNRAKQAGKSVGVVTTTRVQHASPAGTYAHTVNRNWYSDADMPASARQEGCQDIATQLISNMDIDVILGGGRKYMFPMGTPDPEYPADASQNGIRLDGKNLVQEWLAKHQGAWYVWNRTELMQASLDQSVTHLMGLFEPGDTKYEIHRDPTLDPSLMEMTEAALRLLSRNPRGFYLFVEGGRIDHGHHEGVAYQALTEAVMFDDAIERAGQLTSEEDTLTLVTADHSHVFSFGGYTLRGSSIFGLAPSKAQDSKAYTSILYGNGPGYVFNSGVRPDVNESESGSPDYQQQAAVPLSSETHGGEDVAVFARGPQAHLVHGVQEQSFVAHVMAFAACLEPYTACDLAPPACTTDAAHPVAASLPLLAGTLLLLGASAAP
hIAP act – human IAP activators, primary screen, biochemical, luminescence, uHTS. Intestinal-type alkaline phosphatase (Homo sapiens), P09923. purified human IAP, CDP-Star luminescence, 30 min; hits give high values; 1 = vehicle-only enzyme, 0 = enzyme-free background. activation factor at 10 µM. 0.16% of 330,000 active. AID 2524, 2010;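 active = activation factor of the enzyme at least 2-fold when tested at 20 µM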
bIAP activator – bovine intestinal alkaline phosphatase activators, primary screen, biochemical, bovine IAP, CDP-star luminescence | activation factor at 20 µM | AID 1016, 2008 | 0.17% of 200,000 active | alkaline phosphatase, intestinal [Bos taurus] | purified bovine IAP, 30 min; hits give high values; fold of DMSO-control signal, blank-subtracted;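 active = activation factor of 2 or more at 20 µM, a signal rise over negative controls twice the positive control's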
bIAP inh – bovine intestinal alkaline phosphatase inhibitors, primary screen, selectivity assay for TNAP inhibitor project, biochemical, bovine IAP, CDP-star luminescence; purified bovine IAP, 30 min; inhibition, % at 20 µM; 190,000 tested, under 10 active; AID 1019, 2008;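 active = over 50% inhibition of intestinal alkaline phosphatase at 20 µM in the single-dose screen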
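System: Purified bovine intestinal alkaline phosphatase (IAP) enzyme | Input: IAP diluted 1/65,000,000 in the well | Also added: CDP-star chemiluminescent phosphatase substrate, 30 µM final | Dosing: 20 µM single dose | Times: Enzyme reaction for 30 min at room temperature | Detection: Luminescence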
mIAP inh confirm – inhibitors of mouse IAP, confirmation, biochemical, luminescence, single concentration | shares compounds with mIAP block | purified mouse IAP, CDP-Star luminescence, 30 min | inhibition, % at 10 µM | 4.7% of 11,000 active;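 active = inhibition of at least 40% at 10 µM in either of the two replicates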;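 note: plate controls were DMSO wells with enzyme for no effect and buffer wells lacking enzyme for full effect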
The depositor's hits bear a star; i = inactive; nt = no result shown. An excerpt weighted towards active compounds, which were near 0.72% of everything screened.

SMILES	mIAP block	mIAP act	hIAP block	hIAP act	bIAP activator	bIAP inh	mIAP inh confirm
CSc1ccc(CN2CCC(n3nccc3NC(=O)CCCc3ccccc3)CC2)cc1	-170.6	2.71*	-83.9	1.84	nt	nt	-126.5
Oc1cccc(NC(=S)Nc2ccc(SC(F)F)cc2)c1	12.6	0.874	6.0	0.94	1.1	-11.0	nt
CSCCC(NC(=O)c1ccccc1Cl)C(=O)NNC(=O)c1ccccc1O (stereo unspecified)	28.6	0.714	-54.9	1.55	nt	nt	nt
COc1cc(/C=N/NC(=O)c2ccccc2NS(=O)(=O)c2cccs2)ccc1O	1.6	0.984	0.9	0.991	nt	nt	nt
Cc1cc(C)n(CCCN2CCC(C(=O)Nc3cccc(-c4cccc(F)c4)c3)CC2)n1	-249.7	3.5*	-0.1	1	nt	nt	-201.5
O=C(NCc1ccc2c(c1)CCO2)Nc1cccc(C(F)(F)F)c1	-277.8	3.78*	9.1	0.909	nt	nt	-143.5
C=CCn1c(=O)c2ccccc2n2c(SCC(=O)NCC)nnc12	2.7	0.973	3.3	0.967	nt	nt	nt
CCOC(=O)c1cc(-c2ccccc2)nn1CC1CC(c2ccc(OC)cc2)=NO1 (stereo unspecified)	-3.2	1.03	-14.8	1.15	nt	nt	nt
CC(C)C(C(=O)O)N1C(=O)/C(=C/c2cccn2C)SC1=S (stereo unspecified)	nt	nt	nt	nt	1.1	-9.6	nt
O=C(NN1C(=O)/C(=C/C=C/c2ccco2)SC1=S)c1ccccc1O	86.6*	0.134	-54.2	1.54	nt	nt	93.3*
COc1ccc(CNS(=O)(=O)c2ccc3c(c2)CCN3C(=O)C2CCC2)cc1	2.6	0.974	-31.9	1.32	nt	nt	nt
Cc1nn(CC(=O)NCCCc2ccccc2)c(C)c1[N+](=O)[O-]	-7.1	1.07	-4.9	1.05	1.1	-6.3	nt
COc1ccc(S(=O)(=O)N(C)C[C@H]2Oc3ccc(NC(=O)Nc4ccc5c(c4)OCO5)cc3CC(=O)N([C@@H](C)CO)C[C@@H]2C)cc1	-43.9	1.44	-17.5	1.18	nt	nt	nt
O=c1oc2ccccc2c(Nc2cccc(O)c2)c1[N+](=O)[O-]	48.2*	0.518	14.8	0.852	0.7	27.1	50.0*
Cc1ccc(S(=O)(=O)N2CCC(C(=O)Nc3ccc(C(C)C)cc3)CC2)cc1	i	6.57*	-4.7	1.05	nt	nt	-249.3
COc1ccc(/C(O)=C2/C(=O)C(=O)N(c3ccccn3)C2c2cccc(Cl)c2)cc1 (stereo unspecified)	-4.2	1.04	12.6	0.874	nt	nt	nt
COc1ccc(OCC(=O)N2c3ccccc3CC2C)c([N+](=O)[O-])c1 (stereo unspecified)	-5.7	1.06	-3.8	1.04	nt	nt	nt
O=C(NC(=S)N1CCCCC1)C12CC3CC(CC(C3)C1)C2	1.6	0.984	-14.4	1.14	0.7	26.2	nt
Cc1cc2nc3ccc(N(C)C)cc3nc2cc1N	56.9*	0.431	-1.7	1.02	nt	nt	65.0*
NS(=O)(=O)c1ccc(Nc2nc(-c3ccc(O)cc3O)cs2)cc1	40.5*	0.595	-6.9	1.07	1.2	-19.1	59.9*
CC(C)c1cc(C(=O)N2CCCC(CCC(=O)N3CCN(c4ccccn4)CC3)C2)no1 (stereo unspecified)	-20.8	1.21	-18.1	1.18	nt	nt	nt
Nc1cc2nc3ccccc3oc-2cc1=O	50.5*	0.495	3.0	0.97	nt	nt	41.5*
C#CCOCCOCCOCCNc1nc(N2CCN(C(=O)CCCCCCCCCCNC(=O)[C@H](CCCCN)n3cc(C)nn3)CC2)nc(N2CCN(C(=O)CCCCCCCCCCNC(=O)[C@H](CCCN=C(N)N)n3cc(C[C@@H](C)CC)nn3)CC2)n1	-214.8	3.15*	-27.6	1.27	nt	nt	-295.1
Cc1ccc(S(=O)(=O)N2CCCCC2)cc1NC(=O)CSc1nc(N)cc(=O)[nH]1	0.1	0.999	4.4	0.956	nt	nt	nt
COc1cccc(NC(=O)CN(C)S(=O)(=O)c2ccc3[nH]c(=O)oc3c2)c1	41.6*	0.584	-10.8	1.11	nt	nt	46.3*
SMILES	mIAP block	mIAP act	hIAP block	hIAP act	bIAP activator	bIAP inh	mIAP inh confirm
C#CCOCCOCCOCCNc1nc(N2CCN(C(=O)CCCCCCCCCCNC(=O)[C@H](CO)n3cc(CCCSC)nn3)CC2)nc(N2CCN(C(=O)CCCCCCCCCCNC(=O)[C@H](CCCCN)n3cc(C[C@@H](C)CC)nn3)CC2)n1	-130.2	2.3*	-20.9	1.21	nt	nt	-183.1
O=C(Nc1ccc(-c2csc(Nc3cccc(C(F)(F)F)c3)n2)cc1)c1cc([N+](=O)[O-])cc(C(F)(F)F)c1	8.2	0.918	-6.5	1.06	nt	nt	nt
O=C1CNC(=S)N1CCc1ccc(O)c(O)c1	77.0*	0.23	14.1	0.859	nt	nt	80.9*
COc1ccccc1NCC(=O)NNCC(=O)Nc1ccc(F)c(Cl)c1	6.5	0.935	12.9	0.871	1	-4.4	nt
O=c1c(-c2c(O)cc(O)c3c(=O)cc(-c4ccc(O)cc4)oc23)c(-c2ccc(O)cc2)oc2cc(O)cc(O)c12	58.7*	0.413	9.0	0.91	nt	nt	65.0*
CCOc1ccc(NS(=O)(=O)c2coc(C(N)=O)c2)cc1	-9.2	1.09	-6.7	1.07	nt	nt	nt
C/C(=N\NC(=O)CC#N)c1cc2ccc(O)cc2oc1=O	43.3*	0.567	-3.6	1.04	0.7	27.3	48.0*
Cc1cc(O)c(C=O)c2c1C(=O)Oc1c(CO)c(O)c3c(c1O2)C(O)OC3=O (stereo unspecified)	86.6*	0.134	14.3	0.857	0.9	14.8	62.5*
CN(C(=O)CCl)C1CCCc2ccccc21 (stereo unspecified)	nt	nt	nt	nt	1	-1.5	nt
CCCn1c(=O)cc(N)n(-c2ccc(OC(F)(F)F)cc2)c1=O	1.3	0.987	-6.9	1.07	nt	nt	nt
O=C1NN(c2cccc(Br)c2)C(=O)/C1=C/c1ccc(-c2cc([N+](=O)[O-])ccc2O)o1	45.2*	0.548	34.9	0.651	nt	nt	47.0*
CCN(CC)CCc1nc(-c2ccccc2)no1	-14.4	1.14	3.2	0.968	nt	nt	nt
c1ccc(CCOn2ccnc2)cc1	1.9	0.981	1.5	0.985	nt	nt	nt
O=C(c1c(O)cc(O)cc1O)C1c2c(cc(O)c3c2O[C@H](c2ccc(O)cc2)[C@@H](O)C3)OC1c1ccc(O)cc1 (stereo partly specified)	58.5*	0.415	7.6	0.924	nt	nt	46.9*
CCOC(=O)CSC1=Nc2ccccc2C2=NC(CC(=O)NCc3ccc4c(c3)OCO4)C(=O)N12 (stereo unspecified)	44.2*	0.558	20.1	0.799	1	-1.9	58.9*
C#CCOCCOCCOCCNc1nc(N2CCN(C(=O)CCCCCCCCCCNC(=O)[C@H](CCCN=C(N)N)n3cc(C[C@@H](C)CC)nn3)CC2)nc(N2CCN(C(=O)CCCCCCCCCCNC(=O)[C@@H]([C@H](C)CC)n3cc(CCCCCN)nn3)CC2)n1	-463.1	5.63*	-50.0	1.5	nt	nt	i
Cn1cccc1/C=C1\SC(=S)N(NC(=O)c2ccccc2O)C1=O	32.9	0.671	6.1	0.939	nt	nt	nt
Cc1cc(C)cc(NC(=O)Nc2cc(S(=O)(=O)N(C)C)ccc2C)c1	-387.8	4.88*	-2.5	1.02	nt	nt	-243.4
Oc1cc(O)c2c(c1)O[C@H](c1ccc(O)c(O)c1)[C@@H](O)C2	77.5*	0.225	28.4	0.716	nt	nt	78.0*
O=C1/C(=C/c2ccco2)SC(=S)N1CCC(=O)N1CCCCC1CCO (stereo unspecified)	47.4*	0.526	22.1	0.779	nt	nt	57.4*
